Assay outcomes from PubChem.
KCNK9 inh – human KCNK9 channel inhibition; Q9NPC2; HEK293 KCNK9, FluxOR thallium flux fluorescence; stronger effect = lower value; B-score at 10 µM; hit rate 1.2% among 310,000; AID 488922;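 active means ratio B-score over 3 SD below the library mean, with starting fluorescence within 5 SD of its mean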;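 further: negative B-score means less thallium flux so channel inhibition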
hERG protect – hERG (human) protection from proarrhythmic block; Q12809; CHO-hERG, FluxOR thallium flux, dofetilide IC70 present; activation (rescue from dofetilide block), less the hit threshold, % at 10 µM; hit rate 0.51% among 310,000; AID 1511;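 active means activation above the mean of controls blocked by dofetilide plus 5 SD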;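 further: thallium influx through hERG after potassium depolarization seen as dye fluorescence rise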
KCC2 mod – KCC2 (human) Cl- transport modulation | Q9H2X9 | KCC2 cells, thallium flux FluoZin-2 fluorescence | AID 1456 | B-score of Tl+ flux slope (higher = more flux/activation; lower = inhibition) at 10 µM | hit rate 2.2% among 190,000;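 active means thallium flux slope and its plate-corrected score both differing from the plate sample mean at a set confidence after two filtering rounds, in either direction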;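 further: slope of fluorescence scaled to starting intensity during 10 to 20 s after thallium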
KCNQ1 block – inhibitors of human KCNQ1 potassium channel | CHO-K1 KCNQ1, FluxOR thallium flux fluorescence; stronger effect = higher value | B-score at 10 µM | P51787 | hit rate 1.3% among 310,000;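 active means compounds whose thallium flux B-score, printed positive for inhibition, exceeds three library SD while starting fluorescence stays within three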;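 further: channel opened by potassium depolarization with thallium stimulus after 20 min compound exposure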
Target sequence (P51787 whole entry, looked up): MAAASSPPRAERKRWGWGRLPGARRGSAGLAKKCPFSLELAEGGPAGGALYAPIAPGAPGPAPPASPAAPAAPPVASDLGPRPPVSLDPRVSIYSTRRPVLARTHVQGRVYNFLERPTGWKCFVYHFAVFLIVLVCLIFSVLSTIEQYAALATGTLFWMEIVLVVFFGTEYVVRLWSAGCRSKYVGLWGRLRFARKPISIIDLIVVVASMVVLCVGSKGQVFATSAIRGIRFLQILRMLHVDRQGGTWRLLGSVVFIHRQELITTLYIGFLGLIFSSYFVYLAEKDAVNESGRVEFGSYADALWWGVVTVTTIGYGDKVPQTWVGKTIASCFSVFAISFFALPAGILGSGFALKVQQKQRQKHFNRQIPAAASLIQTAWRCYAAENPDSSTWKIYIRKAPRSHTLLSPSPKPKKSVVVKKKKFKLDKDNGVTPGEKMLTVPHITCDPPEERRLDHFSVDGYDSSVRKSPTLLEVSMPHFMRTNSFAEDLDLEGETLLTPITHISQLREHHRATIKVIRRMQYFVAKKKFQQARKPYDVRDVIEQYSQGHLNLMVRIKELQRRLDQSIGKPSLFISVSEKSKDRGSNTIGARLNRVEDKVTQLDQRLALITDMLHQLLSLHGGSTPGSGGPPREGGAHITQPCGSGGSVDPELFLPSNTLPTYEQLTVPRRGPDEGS
KCNQ1 pot – potentiators or activators of human KCNQ1 potassium channel. hit rate 0.35% among 310,000. B-score at 10 µM. CHO-K1 KCNQ1, thallium flux FluxOR fluorescence; stronger effect = higher value. P51787;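 active means fluorescence ratio B-score, a plate-corrected score, at least three library SD, with initial intensity B-score within 5 SD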
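assay system = CHO-K1 cells stably expressing KCNQ1 | medium = assay buffer, equal DMSO in all wells | timing = 37 °C overnight plating, 90-min dark dye load, 20-min compound pretreatment | measured by = kinetic FluxOR thallium fluorescence, 10-s 1-Hz baseline, 110-s post-stimulus read | measure = fluorescence change relative to baseline, converted to B score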
KCNK3 inh – human KCNK3 channel inhibition, primary screen; CHO-KCNK3 thallium flux, FluxOR fluorescence; stronger effect = lower value; B-score at 10 µM; hit rate 0.84% among 340,000;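 active means B-score under library mean minus 4 SD, starting fluorescence ratio at most library mean plus 5 SD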;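 further: more negative B-score means stronger inhibition of thallium flux through KCNK3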
KCNQ1 block val – human KCNQ1 channel inhibition, validation assay. shares compounds with KCNQ1 block. KCNQ1 cell line, FluxOR thallium flux fluorescence. inhibition, % at 10 µM. hit rate 93% among 1,600. AID 588353;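 active means primary screen active, with duplicate mean exceeding buffer control mean plus 3 SD of buffer wells, cut at about 28% in these data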;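 further: 0% = buffer control ratio and 100% = XE991 inhibitor control ratio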
CHO KCNQ1 ctr – KCNQ1 inhibitor counter-screen hit in parental CHO cells; shares compounds with KCNQ1 block; parental CHO-K1, FluxOR thallium flux fluorescence ratio; stronger effect = lower value; zero means no signal rise above baseline; hit rate 21% among 1,600; AID 588366; fluorescence ratio (Tl flux) at 10 µM;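 active means mean of duplicate thallium-flux fluorescence ratios in parental host cells more than 5 SD below the buffer control mean, cut at about 0.38 in these data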;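 further: ratio is peak minus minimum fluorescence divided by baseline fluorescence; actives read low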
KCNQ1 ephys val – confirmation of human KCNQ1 potassium channel inhibitors by electrophysiology; calls only at 10 µM; AID 624120; shares compounds with KCNQ1 block; KCNQ1-CHO cells, automated patch clamp current; hit rate 20% among 490;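 active means KCNQ1 current drop exceeding 3 SD of negative control wells, seen in both duplicate runs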;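 further: steady state current during a 2 s step from -80 to +40 mV; negative values mean current inhibition and positive values mean potentiation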
KCNQ2 spec – selectivity of KCNQ1 inhibitors: inhibition of rat KCNQ2 channel; shares compounds with KCNQ1 block; inhibition, % at 10 µM; AID 651746; hit rate 71% among 1,600; KCNQ2 cells, FluxOR thallium flux fluorescence;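 active means mean percent inhibition of the KCNQ2 thallium signal more than 5 SD above the buffer-only control wells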;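 further: KCNQ2 expressed in CHO cells; 0% = buffer control wells and 100% = XE-991 inhibitor control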
KCNQ1-KCNE1 inh – selectivity of KCNQ1 inhibitors: inhibition of human KCNQ1/KCNE1 channel | shares compounds with KCNQ1 block | KCNQ1/KCNE1 cells, FluxOR thallium flux fluorescence | inhibition, % at 10 µM | hit rate 77% among 1,600 | AID 652147;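 active means mean percent inhibition of duplicate wells above the buffer-only control mean plus 3 SD of those controls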;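 further: 0% = buffer only wells and 100% = XE-991 inhibitor control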
Starred values were filed as active, the others as inactive; i = inactive; . = no result shown; + = active, no number. An excerpt weighted towards active compounds, which were near 4.1% of everything screened.

SMILES	KCNK9 inh	hERG protect	KCC2 mod	KCNQ1 block	KCNQ1 pot	KCNK3 inh	KCNQ1 block val	CHO KCNQ1 ctr	KCNQ2 spec	KCNQ1-KCNE1 inh	others
COc1cc(/C=C/C(=O)OCC(=O)NC2CCCCCCC2)ccc1O	.	.	.	.	.	i	.	.	.	.
COC(=O)[C@@]12CCCCN1[C@H](c1ccc(-c3ccc(OC)cc3)c(OC)c1)[C@@H]1C(=O)N(C)C(=O)[C@@H]12	.	.	.	.	.	i	.	.	.	.
Cc1cccc(-c2cc3nc4c(c(N5CCOCC5)n3n2)CCCC4)c1	i	-7	0.028	i	i	i	.	.	.	.
COc1ccc(OC)c(N/C(C)=C/C(=O)c2ccncc2)c1	i	-20	.	i	i	i	.	.	.	.
O=C(Cc1nc2ccccc2[nH]1)c1ccc(Br)cc1	i	-13	-0.11	6*	i	i	52*	0.46	72%*	51%*
COc1cccc(N2CCN(c3ncnc4c3[nH]c3ccccc34)CC2C)c1 (stereo not drawn)	i	-35	-1.6	12*	i	.	142*	0.32*	124%*	+
COc1ccc(N/C=C2\CCc3ccccc3C2=O)cc1	i	-20	-2	6*	i	i	50*	0.69	112%*	114%*
CC(=O)c1ccc(NC(=S)NC(C)CCc2ccccc2)cc1 (stereo not drawn)	i	-10	-0.65	7*	i	i	38*	0.5	i	41%*
O=C(CCN1C(=O)c2cccc([N+](=O)[O-])c2C1=O)NC1CCCCCC1	.	.	.	.	.	i	.	.	.	.
COc1cccc2cc(C(=O)C3=C(O)C(=O)N(CCN4CCOCC4)C3c3cccc(Cl)c3)oc12 (stereo not drawn)	i	-13	.	i	i	i	.	.	.	.
COc1ccccc1NC(=O)C(C)OC(=O)C1CCC(C(C)(C)C)CC1 (stereo not drawn)	-7.1*	-5	.	7*	i	i	122*	0.49	83%*	156%*	KCNQ1 ephys val=i
CC1CCN(CCCOc2ccc(Br)cc2Cl)CC1	i	-13	.	7*	i	i	62*	0.47	i	90%*
COc1ccc(CCC(=O)Nc2ccc(S(=O)(=O)N3CCCC3)cc2)cc1OC	.	.	.	.	.	i	.	.	.	.
CCOC(=O)Cc1csc(NC(=O)c2c(O)c3c(n(CC(C)C)c2=O)CCCC3)n1	i	-14	-0.48	7*	i	i	79*	0.48	72%*	107%*
Cc1cc(-c2cccs2)c2c(N)c(C(=O)c3ccc4c(c3)OCO4)sc2n1	-6.6*	-12	i	7*	i	i	193*	0.2*	i	i
CC(Sc1nnc(-c2cccs2)n1N)C(=O)NCC1CCCO1 (stereo not drawn)	i	-6	.	i	i	i	.	.	.	.
COc1ccc(OC)c(NC(=O)Nc2c(O)ccc3ccccc23)c1	i	-9	.	12*	i	i	0	0.62	i	48%*
CCC(=O)/C=C1/Sc2ccccc2N1CC	i	-4	0.67	i	i	i	.	.	.	.
CCOC(=O)C1=CN(CC)S(=O)(=O)NC1c1ccc2ccccc2c1 (stereo not drawn)	.	.	.	.	.	i	.	.	.	.
O=[N+]([O-])c1c(Nc2cccc(O)c2)cc(Cl)c2nonc12	-8*	-33	.	24*	i	i	166*	0.29*	129%*	+
NS(=O)(=O)c1cccc(NC(=O)Nc2ccc(Cl)cc2)c1	i	-13	1.9	8*	i	i	137*	0.43	101%*	108%*	KCNQ1 ephys val=i
COc1ccc(Cl)cc1S(=O)(=O)NCc1ccncc1	i	-5	.	i	i	i	.	.	.	.
CC[C@@]1(C(=O)OC)N[C@H](CN(C)C(=O)Nc2ccc(F)cc2)[C@@H]2C(=O)N(C)C(=O)[C@@H]21	.	.	.	.	.	i	.	.	.	.
Cc1nonc1NC(=O)CSc1nnc(-c2ccoc2C)n1-c1cccc(Cl)c1	i	-13	-0.32	7*	i	i	34*	0.43	70%*	68%*
CCCc1cc(=O)n2nc(N3CCC(C(=O)NCc4ccc(C)o4)CC3)sc2n1	i	-9	.	i	i	i	.	.	.	.
SMILES	KCNK9 inh	hERG protect	KCC2 mod	KCNQ1 block	KCNQ1 pot	KCNK3 inh	KCNQ1 block val	CHO KCNQ1 ctr	KCNQ2 spec	KCNQ1-KCNE1 inh	others
Cn1c(C(=O)N2CCCC(C(=O)O)C2)cc2sccc21 (stereo not drawn)	i	-3	0.37	i	i	i	.	.	.	.
CCOC(=O)c1c(NC(=O)CSc2nc3ccccc3o2)sc(C(C)=O)c1C	i	-29	.	8*	i	i	130*	0.43	108%*	112%*	KCNQ1 ephys val=i
COc1ccc(-c2nc3ccccc3nc2-c2ccc(OC)cc2)cc1	i	-9	.	10*	i	i	88*	0.34*	96%*	115%*
CCOc1cc(N2CCOCC2)c(OCC)cc1NC(=O)COC(=O)/C=C/c1ccc(OC(F)F)cc1	i	-13	.	i	i	i	.	.	.	.
CSc1nsc(SCC(=O)Nc2cccc(NC(C)=O)c2)n1	i	-4	.	i	i	i	.	.	.	.
Cc1ccc2c(c1)N(Cc1cccc(C#N)c1)C=NS2(=O)=O	i	-6	.	i	i	i	.	.	.	.
O=S(=O)(NCCSCc1ccc(Cl)cc1Cl)c1ccc2c(c1)OCCO2	i	-1	-0.14	7*	i	-9.1*	129*	0.43	96%*	144%*	KCNQ1 ephys val=i
COC(=O)c1sc(-c2ccc(Cl)cc2)cc1NC(=O)c1ccccc1C(=O)O	i	-9	-1.8	i	i	i	.	.	.	.
O=C(Nc1cccc(Cl)c1)Nc1ccon1	i	-10	.	7*	i	i	54*	0.54	i	i
CCN1CCN(CCCNC(=O)C2CCCN(c3nc4c(C)cc(C)cc4s3)C2)CC1 (stereo not drawn)	i	-8	.	i	i	i	.	.	.	.
